Paper PMC8694313 (RSC Advances, 2021)
Converted amounts (≈) assume the structure as drawn.

Key:
[1] = tested on: cotton pellet induced granuloma; assay: Cotton pellets induced granuloma assay; format: in vivo; conditions: rat, 100 mg kg^−1 p.o. for 8 d, mean ± SEM
Summary of the method: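 Two sterile 10 mg cotton pellets implanted ventrally in rats, six per group. […] On day 9 rats were killed under excess ether. Pellets were freed of tissue and weighed wet, then dried at 55 °C for 6 h or to constant weight. Granuloma equals dry weight minus cotton weight. Mean ± SEM.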

[2] = tested on: carrageenan-induced paw edema; assay: Carrageenan induced hind paw edema assay; format: in vivo; conditions: rat, 100 mg kg^−1 p.o., mean ± SEM
Summary of the method: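 Rats, six per group, acclimatized one week (25 ± 2 °C, 12 h light/dark, standard pellets, water ad libitum). […] Paw volume measured by plethysmometer displacement to the lateral malleolus at 1, 3 and 6 h. Mean ± SEM.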

Escherichia coli = assay: In vitro antibacterial MIC determination; format: cell-based
Summary of the method: (§1)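 Bacteria grown on nutrient agar, subcultured to log phase in nutrient broth, then diluted in sterile saline to about 10^5–10^6 CFU mL−1. Test compounds diluted in acetone, DMSO or diethyl ether (ether preferred). Saturated disks placed on spread-plated inoculum and incubated at 37 °C for 24 h. MIC determined across different compound concentrations, with streptomycin as standard.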

Pseudomonas aeruginosa = assay: In vitro antibacterial MIC determination; format: cell-based
Summary of the method: as §1

Rhizopus arrhizus = assay: In vitro antifungal MIC, poison plate technique; format: cell-based
COX-1 = target: T1, COX-1 (Ovis aries, UniProt P05979); assay: Colorimetric COX; format: biochemical, ovine; conditions: read-out: % inhibition of COX, COX-1
T1 sequence (P05979 25-600): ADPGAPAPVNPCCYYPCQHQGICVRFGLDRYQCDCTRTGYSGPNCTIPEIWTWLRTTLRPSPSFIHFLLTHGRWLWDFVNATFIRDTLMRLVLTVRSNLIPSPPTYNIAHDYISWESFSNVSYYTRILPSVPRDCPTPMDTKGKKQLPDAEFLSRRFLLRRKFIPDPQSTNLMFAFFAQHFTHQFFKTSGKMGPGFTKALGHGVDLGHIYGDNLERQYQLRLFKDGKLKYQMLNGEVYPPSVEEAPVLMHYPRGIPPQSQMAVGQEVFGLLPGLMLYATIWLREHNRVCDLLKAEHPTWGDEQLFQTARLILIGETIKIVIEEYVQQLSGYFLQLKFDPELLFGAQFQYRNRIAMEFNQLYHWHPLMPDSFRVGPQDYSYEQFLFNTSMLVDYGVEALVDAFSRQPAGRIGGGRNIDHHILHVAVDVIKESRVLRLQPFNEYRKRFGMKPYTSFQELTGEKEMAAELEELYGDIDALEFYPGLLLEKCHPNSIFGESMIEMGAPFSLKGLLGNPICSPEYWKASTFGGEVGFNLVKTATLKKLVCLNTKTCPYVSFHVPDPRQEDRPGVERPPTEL

COX-2 = target: T2, COX-2 (Ovis aries, UniProt P79208); assay: Colorimetric COX; format: biochemical, ovine; conditions: read-out: % inhibition of COX, COX-2
T2 sequence (P79208 17-603): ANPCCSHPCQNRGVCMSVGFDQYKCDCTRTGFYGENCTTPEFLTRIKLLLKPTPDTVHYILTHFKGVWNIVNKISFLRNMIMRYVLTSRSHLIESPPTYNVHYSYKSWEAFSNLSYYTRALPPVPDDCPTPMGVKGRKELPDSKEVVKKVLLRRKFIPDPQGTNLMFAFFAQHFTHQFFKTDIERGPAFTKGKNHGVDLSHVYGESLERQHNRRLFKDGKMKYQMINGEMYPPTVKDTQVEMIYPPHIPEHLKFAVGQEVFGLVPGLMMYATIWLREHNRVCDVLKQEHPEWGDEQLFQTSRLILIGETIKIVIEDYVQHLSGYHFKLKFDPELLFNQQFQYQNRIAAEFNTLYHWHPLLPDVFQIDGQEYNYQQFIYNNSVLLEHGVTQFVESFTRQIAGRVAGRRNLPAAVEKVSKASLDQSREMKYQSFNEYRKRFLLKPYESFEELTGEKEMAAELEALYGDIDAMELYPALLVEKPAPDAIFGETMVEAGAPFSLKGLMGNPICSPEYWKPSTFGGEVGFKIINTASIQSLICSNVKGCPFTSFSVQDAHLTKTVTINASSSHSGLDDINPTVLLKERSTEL

Staphylococcus aureus = assay: In vitro antibacterial MIC determination; format: cell-based
Summary of the method: as §1

Aspergillus flavus = assay: In vitro antifungal MIC, poison plate technique; format: cell-based
Bacillus subtillis = assay: In vitro antibacterial MIC determination; format: cell-based
Summary of the method: as §1

Aspergillus niger = assay: In vitro antifungal MIC, poison plate technique; format: cell-based
RAW 264.7 cells [3] = assay: Nitrite; format: cell-based, murine; conditions: RAW 264.7, 100 μM and 200 μM pre-treatment; Fig. 5
Summary of the method: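 RAW 264.7 cells (1 × 10^6) seeded in flasks and left to adhere overnight. Pretreated 1 h with test compound (100 or 200 μM), then 100 μM LPS for 24 h at 37 °C, 5% CO2. Supernatant mixed with an equal volume of Griess reagent (0.1% naphthylethylenediamine and 1% sulfanilamide, 1:1, in 5% phosphoric acid) for 10 min in the dark at room temperature; A540 read. Nitrite quantified from a NaNO2 standard curve (0.1–6.25 μM), expressed as μmol NO2−/mg protein. Triplicates.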

RAW 264.7 cells [4] = assay: MTT assay, LPS-induced inflammation in RAW 264.7; format: cell-based, murine; conditions: RAW 264.7, pre-treatment 100 μM and 200 μM, then LPS; Fig. 4
Summary of the method: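 Mouse RAW 264.7 macrophages kept in high-glucose DMEM with 10% heat-inactivated FBS and 1% penicillin–streptomycin at 37 °C, 5% CO2. Cells seeded at 5 × 10^5 cells per mL, pretreated 1 h with test compound (100 or 200 μM), then stimulated with […] for 24 h. Medium replaced; 0.5 mg mL−1 MTT for 3 h; formazan dissolved in DMSO; OD read at 540 nm. Percent inflammation derived by subtracting percent viability relative to control.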

| Compound | Weight, Dry (cotton pellet) [1] | Weight, Wet (cotton pellet) [1] | Paw volume ([2]; 1 h after carrageenan) | Paw volume ([2]; 3 h after carrageenan) | Paw volume ([2]; 6 h after carrageenan) | MIC (Escherichia coli) | MIC (Pseudomonas aeruginosa) | MIC (Rhizopus arrhizus) | inhibition at 100 µM (COX-1) | inhibition at 200 µM (COX-1) | inhibition at 100 µM (COX-2) | inhibition at 200 µM (COX-2) | MIC (Staphylococcus aureus) | MIC (Aspergillus flavus) | MIC (Bacillus subtillis) | MIC (Aspergillus niger) | inhibition of LPS-induced NO production (RAW 264.7 cells [3]) | anti-inflammatory activity against LPS induced cell death / inflammation (MTT) (RAW 264.7 cells [4]) |
| --- | --- | --- | --- | --- | --- | --- | --- | --- | --- | --- | --- | --- | --- | --- | --- | --- | --- | --- |
| Cc1ccc(-c2cc(C(F)(F)F)nn2-c2ccc(S(N)(=O)=O)cc2)cc1 [Celecoxib, reference compound] | 78.80 ± 3.24 mg | 150.14 ± 3.46 mg | 0.80 ± 0.50 mL | 0.98 ± 0.92 mL | 1.58 ± 0.22 mL | – | – | – | – | – | – | – | – | – | – | – | – | – |
| O=S(=O)(NC[C@@H](O)[C@@H]1CCc2cc(F)ccc2O1)c1ccc(F)cc1 [Compound 8a, N-((R)-2-((S)-6-Fluorochroman-2-yl)-2-hydroxyethyl)-4-fluorobenzenesulfonamide] | – | – | – | – | – | 30.1 ± 0.72 µg/mL (≈ 81.6 µM) | 31.9 ± 1.04 µg/mL (≈ 86.3 µM) | 22.8 ± 0.54 µg/mL (≈ 61.7 µM) | 37.3 ± 0.32% | 45.5 ± 0.77% | 23.5 ± 0.55% | 38.64 ± 0.33% | 21.9 ± 0.33 µg/mL (≈ 59.2 µM) | 23.1 ± 0.25 µg/mL (≈ 62.4 µM) | 31.6 ± 1.03 µg/mL (≈ 85.5 µM) | 22.3 ± 0.27 µg/mL (≈ 60.4 µM) | – | – |
| O=[N+]([O-])c1cc(S(=O)(=O)NC[C@@H](O)[C@@H]2CCc3cc(F)ccc3O2)ccc1Cl [Compound 8d, 4-Chloro-N-((R)-2-((S)-6-Fluorochroman-2-yl)-2-hydroxyethyl)-3-nitrobenzenesulfonamide] | – | – | 0.78 ± 0.88 mL | 1.08 ± 0.40 mL | 1.50 ± 0.64 mL | 24.2 ± 0.72 µg/mL (≈ 56.1 µM) | 27.4 ± 0.65 µg/mL (≈ 63.6 µM) | 18.6 ± 0.65 µg/mL (≈ 43.3 µM) | 53.88 ± 0.3% | 69.64 ± 0.18% | 39.3 ± 0.77% | 63.88 ± 0.46% | 17.4 ± 0.4 µg/mL (≈ 40.5 µM) | 17 ± 0.7 µg/mL (≈ 39.6 µM) | 18.3 ± 0.21 µg/mL (≈ 42.5 µM) | 15.3 ± 0.15 µg/mL (≈ 35.5 µM) | strong inhibition | strong anti-inflammatory activity |
| COC(=O)NC[C@@H](O)[C@@H]1CCc2cc(F)ccc2O1 [Compound 9a, Methyl ((R)-2-((S)-6-fluorochroman-2-yl)-2-hydroxyethyl)carbamate] | – | – | 0.72 ± 0.72 mL | 1.06 ± 0.52 mL | 1.56 ± 0.33 mL | 21.7 ± 1.06 µg/mL (≈ 80.6 µM) | 19.5 ± 1.25 µg/mL (≈ 72.3 µM) | 14.2 ± 0.69 µg/mL (≈ 52.7 µM) | 50.66 ± 0.33% | 75.33 ± 0.14% | 18.1 ± 0.88% | 52.42 ± 0.21% | 16.6 ± 0.35 µg/mL (≈ 61.5 µM) | 12.7 ± 0.8 µg/mL (≈ 47 µM) | 20.5 ± 0.76 µg/mL (≈ 76.1 µM) | 11.2 ± 1.08 µg/mL (≈ 41.6 µM) | strong inhibition | strong anti-inflammatory activity |
| O=C(NC[C@@H](O)[C@@H]1CCc2cc(F)ccc2O1)OCC(Cl)(Cl)Cl [Compound 9b, 2,2,2-Trichloroethyl ((R)-2-((S)-6-fluorochroman-2-yl)-2-hydroxyethyl)carbamate] | – | – | 0.76 ± 0.48 mL | 0.88 ± 0.16 mL | 1.50 ± 0.25 mL | 21.1 ± 0.45 µg/mL (≈ 54.7 µM) | 30.36 ± 0.22 µg/mL (≈ 78.5 µM) | 19.2 ± 0.48 µg/mL (≈ 49.8 µM) | 43.1 ± 0.8% | 69.02 ± 0.5% | 37.7 ± 0.35% | 63.6 ± 0.32% | 20.32 ± 0.06 µg/mL (≈ 52.6 µM) | 23.8 ± 0.67 µg/mL (≈ 61.6 µM) | 26 ± 0.42 µg/mL (≈ 67.2 µM) | 24.7 ± 0.7 µg/mL (≈ 63.9 µM) | – | – |
| CC(C)COC(=O)NC[C@@H](O)[C@@H]1CCc2cc(F)ccc2O1 [Compound 9c, Isobutyl ((R)-2-((S)-6-fluorochroman-2-yl)-2-hydroxyethyl)carbamate] | – | – | – | – | – | 22.7 ± 0.26 µg/mL (≈ 73 µM) | 28.8 ± 0.6 µg/mL (≈ 92.5 µM) | 25.6 ± 0.48 µg/mL (≈ 82.1 µM) | 39.6 ± 0.08% | 51.64 ± 0.32% | 24.3 ± 0.2% | 41.66 ± 0.23% | 19 ± 1.08 µg/mL (≈ 61.2 µM) | 19.8 ± 0.37 µg/mL (≈ 63.6 µM) | 26.1 ± 0.3 µg/mL (≈ 83.8 µM) | 19.3 ± 0.47 µg/mL (≈ 62.1 µM) | – | – |
| CCOC(=O)NC[C@@H](O)[C@@H]1CCc2cc(F)ccc2O1 [Compound 9d, Ethyl((R)-2-((S)-6-fluorochroman-2-yl)-2-hydroxyethyl)carbamate] | – | – | – | – | – | 27.2 ± 0.92 µg/mL (≈ 96.1 µM) | 31.7 ± 0.88 µg/mL (≈ 112 µM) | 31.3 ± 0.45 µg/mL (≈ 110 µM) | 41.4 ± 0.62% | 52.16 ± 0.3% | 29.7 ± 0.75% | 38.59 ± 0.29% | 18.1 ± 0.8 µg/mL (≈ 63.8 µM) | 25.2 ± 0.66 µg/mL (≈ 89 µM) | 27.7 ± 0.44 µg/mL (≈ 97.6 µM) | 28.46 ± 0.14 µg/mL (≈ 100 µM) | – | – |
| [H]/N=C(/N)N[C@H]1[C@H](O)[C@@H](O)[C@H](O[C@@H]2O[C@@H](C)[C@](O)(C=O)[C@H]2O[C@@H]2O[C@@H](CO)[C@H](O)[C@@H](O)[C@@H]2NC)[C@@H](N/C(N)=N\[H])[C@@H]1O [Streptomycin, reference compound] | – | – | – | – | – | 26.4 ± 1.12 µg/mL (≈ 45.4 µM) | 28.2 ± 0.8 µg/mL (≈ 48.5 µM) | – | – | – | – | – | 18.6 ± 1.07 µg/mL (≈ 32.1 µM) | – | 25.4 ± 0.48 µg/mL (≈ 43.7 µM) | – | – | – |
